ChEMBL document CHEMBL3774374, “The Effect of Small Molecules on Sterol Homeostasis: Measuring 7-Dehydrocholesterol in Dhcr7-Deficient Neuro2a Cells and Human Fibroblasts” (J Med Chem, 2016)
Calls of active or inactive are those of the source. The rule behind the calls is not given here.

Columns and labels:
N2a [1] = test: Increase in 7-DHC levels in mouse Neuro2a cells at 100 nM by LC-MS analysis; format: functional
How it was run: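 Control Neuro2a cells in 96-well plates, treated at 1, 10 and 100 nM. 7-DHC measured by PTAD derivatization and UPLC-MS against deuterated 7-DHC standard; n > 3.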

N2a [2] = test: Decrease in lanosterol levels in mouse Neuro2a cells by LC-MS analysis; format: functional, cell-based
How it was run: (§1)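 Control Neuro2a cells (10000/well, 0.5% FBS) on compound, 24 h. Hoechst cell count, then methanol lysis with labelled standards (d7-7-DHC, 13C3-desmosterol, 13C3-lanosterol), PTAD derivatization 20 min at RT, UPLC-MS SRM. GC-MS of silylated extract for further sterols.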

N2a [3] = test: Increase in 7-DHC levels in Dhcr7-deficient mouse Neuro2a cells at 200 nM after 24 hrs by LC-MS analysis; format: functional, cell-based
How it was run: (§2)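 384-well screen: Dhcr7-deficient Neuro2a cells (13000/well, 0.5% FBS) with compound at 20 or 200 nM (five wells each), 24 h at 37 °C. Cells counted after Hoechst imaging, then methanol lysis with d7-7-DHC standard, PTAD derivatization 20 min at RT, UPLC-MS SRM (7-DHC 560→365). Read-out is pg 7-DHC per cell.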

N2a [4] = test: Decrease in desmosterol levels in mouse Neuro2a cells by LC-MS analysis; format: functional, cell-based; how it was run: as §1
Fibroblast = test: Decrease in cholesterol levels in human SLOS fibroblasts at 10 nM after 5 days by LC-MS/GC-MS analysis; format: functional, cell-based
How it was run: (§3)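 SLOS patient skin fibroblasts (passage 8–20) grown in 96-well plates in delipidated serum with compound for 5 days; three different SLOS lines. Sterols quantified by PTAD-derivatized UPLC-MS plus GC-MS; 7-DHC expressed as percentage of untreated cells.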

[5] = biological target: T1, 3-beta-hydroxysteroid-Delta(8),Delta(7)-isomerase (Mus musculus) (UniProt P70245); test: Inhibition of delta 8-7 isomerase in Dhcr7-deficient mouse Neuro2a cells assessed as decrease in 7-DHC levels at 20 nM after 24 hrs by LC-MS analysis; format: cell-based
T1 sequence (whole entry): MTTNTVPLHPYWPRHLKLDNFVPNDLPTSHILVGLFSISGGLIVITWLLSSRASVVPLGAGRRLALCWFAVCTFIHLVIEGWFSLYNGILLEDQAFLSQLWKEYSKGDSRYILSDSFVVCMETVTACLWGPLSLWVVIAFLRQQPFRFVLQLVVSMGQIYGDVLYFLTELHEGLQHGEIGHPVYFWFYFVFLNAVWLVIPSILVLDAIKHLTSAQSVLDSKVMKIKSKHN
How it was run: (§4)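 384-well screen: Dhcr7-deficient Neuro2a cells (13000/well) dispensed in 0.5% FBS medium onto predeposited compound (five wells each at 20 and 200 nM) and incubated 24 h at 37 °C. Nuclei Hoechst-stained and counted by automated imaging. Cells lysed in MeOH with deuterated and 13C standards, then derivatised with PTAD for 20 min at RT. 7-DHC measured by isocratic UPLC-MS (SRM) and expressed as pg per cell; DMSO wells served as controls.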

[6] = biological target: T2, Delta(24)-sterol reductase (Mus musculus) (UniProt Q8VCH6); test: Inhibition of DR24 in Dhcr7-deficient mouse Neuro2a cells assessed as decrease in 7-DHC levels at 1 uM by LC-MS/GC-MS analysis; format: cell-based
T2 sequence (whole entry): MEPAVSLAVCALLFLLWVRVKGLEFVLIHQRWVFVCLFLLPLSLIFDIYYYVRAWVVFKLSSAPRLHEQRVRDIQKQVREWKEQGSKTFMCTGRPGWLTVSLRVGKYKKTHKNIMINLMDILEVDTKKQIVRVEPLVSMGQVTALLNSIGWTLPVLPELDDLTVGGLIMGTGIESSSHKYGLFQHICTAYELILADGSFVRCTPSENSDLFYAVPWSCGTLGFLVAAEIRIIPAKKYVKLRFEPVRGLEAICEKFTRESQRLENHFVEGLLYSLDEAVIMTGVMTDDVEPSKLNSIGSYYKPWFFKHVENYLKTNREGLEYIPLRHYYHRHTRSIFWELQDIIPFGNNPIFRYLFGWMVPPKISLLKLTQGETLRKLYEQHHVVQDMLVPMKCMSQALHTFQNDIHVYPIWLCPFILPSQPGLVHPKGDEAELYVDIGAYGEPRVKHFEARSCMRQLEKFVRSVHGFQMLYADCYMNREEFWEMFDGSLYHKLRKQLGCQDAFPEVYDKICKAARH
How it was run: (§5)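 Dhcr7-deficient Neuro2a cells (13000/well, 0.5% FBS medium) on predeposited compound, 24 h at 37 °C. Hoechst-stained and imaged to count cells. Lysed in methanol containing isotope-labelled sterol standards, derivatized with PTAD 20 min at RT, then isocratic C18 UPLC-MS/SRM. Remaining extract silylated with BSTFA for GC-MS, quantified against d7-cholesterol. Follow-up runs in triplicate.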

[7] = biological target: T2, Delta(24)-sterol reductase (Mus musculus); test: Inhibition of DR24 in Dhcr7-deficient mouse Neuro2a cells assessed as decrease in 7-DHC levels at 20 nM after 24 hrs by LC-MS analysis; format: cell-based; how it was run: as §2
[8] = Cytotoxicity against human SLOS fibroblasts at 5 uM after 5 days by Cell Titer assay; format: cell-based; conditions: fibroblast, 120 h
[9] = biological target: T2, Delta(24)-sterol reductase (Mus musculus); test: Inhibition of DR24 in mouse Neuro2a cells assessed as decrease in 7-DHC levels at 1 uM by LC-MS/GC-MS analysis; format: cell-based; how it was run: as §1
[10] = biological target: T2, Delta(24)-sterol reductase (Mus musculus); test: Inhibition of DR24 in Dhcr7-deficient mouse Neuro2a cells assessed as decrease in 7-DHC levels at 200 nM after 24 hrs by LC-MS analysis; format: cell-based; how it was run: as §2
[11] = biological target: T1, 3-beta-hydroxysteroid-Delta(8),Delta(7)-isomerase (Mus musculus); test: Inhibition of delta 8-7 isomerase in Dhcr7-deficient mouse Neuro2a cells assessed as decrease in cholesterol levels at 1 uM by LC-MS/GC-MS analysis; format: cell-based
How it was run: (§6)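 Follow-up (verification) assay in 96-well plates, run as the 384-well screen, in triplicate, at varying compound concentrations. Cells counted by Hoechst imaging, washed with PBS, then lysed in MeOH with BHT/TPP and isotope standards (d7-Chol, d7-7-DHC, 13C3-Des, 13C3-Lan). Sterols derivatised with PTAD for 20 min at RT and quantified by C18 UPLC-MS (SRM). Remaining sample silylated with BSTFA and run on GC-MS, quantified against d7-Chol.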

[12] = biological target: 3-beta-hydroxysteroid-Delta(8),Delta(7)-isomerase (Homo sapiens) (UniProt Q15125); test: Inhibition of delta 8-7 isomerase in human SLOS fibroblasts assessed as decrease in 7-DHC levels at 10 nM after 5 days by LC-MS/GC-MS analysis; how it was run: as §3
Chain of 3-beta-hydroxysteroid-Delta(8),Delta(7)-isomerase (Homo sapiens) (Q15125 whole entry): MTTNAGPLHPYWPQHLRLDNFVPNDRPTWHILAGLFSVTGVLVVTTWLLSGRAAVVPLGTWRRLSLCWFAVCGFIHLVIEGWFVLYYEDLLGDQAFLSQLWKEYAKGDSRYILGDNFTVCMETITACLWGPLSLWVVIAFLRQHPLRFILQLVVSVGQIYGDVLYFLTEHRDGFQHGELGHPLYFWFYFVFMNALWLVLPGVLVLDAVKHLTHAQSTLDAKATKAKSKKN

[13] = biological target: T1, 3-beta-hydroxysteroid-Delta(8),Delta(7)-isomerase (Mus musculus); test: Inhibition of delta 8-7 isomerase in Dhcr7-deficient mouse Neuro2a cells assessed as decrease in 7-DHC levels at 200 nM after 24 hrs by LC-MS analysis; format: cell-based; how it was run: as §4
[14] = biological target: T1, 3-beta-hydroxysteroid-Delta(8),Delta(7)-isomerase (Mus musculus); test: Inhibition of delta 8-7 isomerase in mouse Neuro2a cells assessed as decrease in 7-DHC levels at 1 uM by LC-MS/GC-MS analysis; format: cell-based; how it was run: as §1
[15] = biological target: T1, 3-beta-hydroxysteroid-Delta(8),Delta(7)-isomerase (Mus musculus); test: Inhibition of delta 8-7 isomerase in Dhcr7-deficient mouse Neuro2a cells assessed as decrease in 7-DHC levels at 1 uM by LC-MS/GC-MS analysis; format: cell-based; how it was run: as §5
[16] = biological target: T1, 3-beta-hydroxysteroid-Delta(8),Delta(7)-isomerase (Mus musculus); test: Inhibition of delta 8-7 isomerase in Dhcr7-deficient mouse Neuro2a cells assessed as increase in zymostenol levels at 1 uM by LC-MS/GC-MS analysis; format: cell-based; how it was run: as §6
[17] = biological target: T3, Delta(24)-sterol reductase (Homo sapiens) (UniProt Q15392); test: Inhibition of DR24 in human SLOS fibroblasts assessed as decrease in 7-DHC levels at 10 nM after 5 days by LC-MS/GC-MS analysis; how it was run: as §3
T3 sequence (whole entry): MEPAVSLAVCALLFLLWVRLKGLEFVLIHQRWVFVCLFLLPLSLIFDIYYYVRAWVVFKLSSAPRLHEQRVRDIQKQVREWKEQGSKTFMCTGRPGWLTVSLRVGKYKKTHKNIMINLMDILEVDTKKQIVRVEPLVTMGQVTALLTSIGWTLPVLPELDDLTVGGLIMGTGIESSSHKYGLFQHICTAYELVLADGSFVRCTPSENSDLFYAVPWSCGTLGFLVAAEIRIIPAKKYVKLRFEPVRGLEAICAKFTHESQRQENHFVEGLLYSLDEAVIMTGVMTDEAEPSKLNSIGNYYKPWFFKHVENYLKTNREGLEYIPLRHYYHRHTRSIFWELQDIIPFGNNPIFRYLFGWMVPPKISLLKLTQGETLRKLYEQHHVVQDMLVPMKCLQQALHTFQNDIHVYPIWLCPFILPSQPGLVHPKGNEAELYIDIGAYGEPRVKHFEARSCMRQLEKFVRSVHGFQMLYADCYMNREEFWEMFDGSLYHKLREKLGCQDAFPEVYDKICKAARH

[18] = biological target: T1, 3-beta-hydroxysteroid-Delta(8),Delta(7)-isomerase (Mus musculus); test: Inhibition of delta 8-7 isomerase in Dhcr7-deficient mouse Neuro2a cells assessed as increase in zymosterol levels at 1 uM by LC-MS/GC-MS analysis; format: cell-based; how it was run: as §6
[19] = biological target: T3, Delta(24)-sterol reductase (Homo sapiens); test: Inhibition of DR24 in human SLOS fibroblasts assessed as decrease in 7-DHC levels at 100 nM after 5 days by LC-MS/GC-MS analysis
How it was run: (§7)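 SLOS patient skin fibroblasts (passage 8–20; three different lines) grown in 96-well plates in delipidated serum with compound for 5 days. 7-DHC and cholesterol quantified by PTAD-derivatisation UPLC-MS with isotopic standards. Values expressed as percentage of 7-DHC in the same cells grown without compound.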

[20] = biological target: 3-beta-hydroxysteroid-Delta(8),Delta(7)-isomerase (Homo sapiens) (UniProt Q15125); test: Inhibition of delta 8-7 isomerase in human SLOS fibroblasts assessed as decrease in 7-DHC levels at 100 nM after 5 days by LC-MS/GC-MS analysis; how it was run: as §7

O=C1CCc2ccc(OCCCCN3CCN(c4cccc(Cl)c4Cl)CC3)cc2N1 [ARIPIPRAZOLE]
fold change (FC) (N2a [1]): 40 | Activity (N2a [2]): Active | Activity (N2a [3]): Active | Activity (N2a [4]): Active

CCN(CC)CCOc1ccc(C(=C(Cl)c2ccccc2)c2ccccc2)cc1 [CLOMIPHENE]
Activity (Fibroblast): inactive | inhibition [5]: Active | inhibition [6]: Active | inhibition [7]: Active | Activity [8]: Non-toxic | Decrease in 7-DHC levels (active/inactive call) [9]: Active | inhibition [10]: Active | inhibition [11]: Active | inhibition [12]: Active | inhibition [13]: Active | Activity (decrease in 7-DHC levels) [14]: Active | inhibition [15]: Active | inhibition [16]: Active | inhibition [17]: Active | inhibition [18]: Active

CN(C)CCOc1ccc(/C(=C(/CCCl)c2ccccc2)c2ccccc2)cc1 [TOREMIFENE]
inhibition [6]: Active | Activity [8]: Toxic | inhibition [9]: Active | inhibition [11]: Active | Activity (decrease in 7-DHC levels) [14]: Active | inhibition [19]: Active | inhibition [15]: Active | inhibition [16]: Active | inhibition [18]: Active | inhibition [20]: Active
